# Data from ChEMBL document CHEMBL4184148 (Bioorg Med Chem Lett, 2017).
# How the values were obtained:
# [1] = biological target: Receptor-type tyrosine-protein kinase FLT3 (Homo sapiens) (UniProt P36888); experiment: Binding affinity to wild-type human partial length FLT3 (V592 to Y969 residues) expressed in Escherichia coli BL21 at 1 uM by Kinomescan method relative to control
# [2] = biological target: Serine/threonine-protein kinase 24 (Homo sapiens) (UniProt Q9Y6E0); experiment: Binding affinity to wild-type human partial length MST3 (A30 to S311 residues) expressed in Escherichia coli BL21 at 1 uM by Kinomescan method relative to control
# Sequence of Serine/threonine-protein kinase 24 (Homo sapiens) (Q9Y6E0 whole entry, looked up, the tested form may be a part): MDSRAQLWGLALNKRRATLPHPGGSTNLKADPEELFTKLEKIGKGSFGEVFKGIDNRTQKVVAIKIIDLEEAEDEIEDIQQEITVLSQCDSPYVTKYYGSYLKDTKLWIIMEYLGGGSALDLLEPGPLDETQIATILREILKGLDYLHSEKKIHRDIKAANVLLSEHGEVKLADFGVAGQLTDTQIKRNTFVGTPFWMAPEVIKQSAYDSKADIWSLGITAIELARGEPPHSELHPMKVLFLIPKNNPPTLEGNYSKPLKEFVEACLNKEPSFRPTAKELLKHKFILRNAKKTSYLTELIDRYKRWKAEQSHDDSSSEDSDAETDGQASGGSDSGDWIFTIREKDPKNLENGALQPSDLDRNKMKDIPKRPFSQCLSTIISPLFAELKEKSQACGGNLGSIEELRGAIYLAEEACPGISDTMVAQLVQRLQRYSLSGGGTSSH
# [3] = biological target: MAP/microtubule affinity-regulating kinase 4 (Homo sapiens) (UniProt Q96L34); experiment: Binding affinity to wild-type human partial length MARK4 (K29 to G340 residues) expressed in Escherichia coli BL21 at 1 uM by Kinomescan method relative to control
# [4] = biological target: Receptor-interacting serine/threonine-protein kinase 1 (Homo sapiens) (UniProt Q13546); experiment: Binding affinity to wild-type human partial length RIPK1 (M1 to K305 residues) expressed in Escherichia coli BL21 at 1 uM by Kinomescan method relative to control
# [5] = biological target: Calcium/calmodulin-dependent protein kinase type II subunit delta (Homo sapiens) (UniProt Q13557); experiment: Binding affinity to wild-type human partial length CAMK2D (M1 to E329 residues) expressed in Escherichia coli BL21 at 1 uM by Kinomescan method relative to control
# [6] = biological target: Calcium/calmodulin-dependent protein kinase type II subunit beta (Homo sapiens) (UniProt Q13554); experiment: Binding affinity to wild-type human partial length CAMK2B (M1 to Q380 residues) expressed in Escherichia coli BL21 at 1 uM by Kinomescan method relative to control
# [7] = biological target: Dual specificity mitogen-activated protein kinase kinase 7 (Homo sapiens) (UniProt O14733); experiment: Binding affinity to wild-type human full length MKK7 (M1 to R419 residues) expressed in HEK293 cells at 1 uM by Kinomescan method relative to control; format: cell-based
# Sequence of Dual specificity mitogen-activated protein kinase kinase 7 (Homo sapiens) (O14733 whole entry, the tested form may be a part): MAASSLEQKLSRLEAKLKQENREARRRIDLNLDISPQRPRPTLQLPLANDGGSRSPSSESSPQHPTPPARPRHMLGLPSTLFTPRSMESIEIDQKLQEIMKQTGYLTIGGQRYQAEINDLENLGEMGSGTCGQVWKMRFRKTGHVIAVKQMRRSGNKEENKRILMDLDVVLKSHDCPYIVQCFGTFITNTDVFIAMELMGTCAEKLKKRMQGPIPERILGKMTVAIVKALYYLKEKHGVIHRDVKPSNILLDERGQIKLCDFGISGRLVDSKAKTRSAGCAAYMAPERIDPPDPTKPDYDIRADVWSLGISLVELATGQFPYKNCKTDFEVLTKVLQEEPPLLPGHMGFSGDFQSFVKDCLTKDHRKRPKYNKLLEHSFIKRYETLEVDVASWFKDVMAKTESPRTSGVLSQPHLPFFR
# How it was run: (§1)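 Run as one kinome-wide competition binding panel with each compound at a single fixed concentration. Results were plotted as a kinome-wide selectivity map.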
# [8] = biological target: Maternal embryonic leucine zipper kinase (Homo sapiens) (UniProt Q14680); experiment: Binding affinity to wild-type human full length MELK (M1 to V651 residues) expressed in Escherichia coli BL21 at 1 uM by Kinomescan method relative to control; how it was run: as §1
# [9] = system: Receptor-type tyrosine-protein kinase FLT3 (Homo sapiens), P36888 [UNDEFINED MUTATION]; experiment: Binding affinity to human partial length FLT3 ITD/D835V double mutant expressed in Escherichia coli BL21 at 1 uM by Kinomescan method relative to control
# Sequence of Receptor-type tyrosine-protein kinase FLT3 (Homo sapiens), P36888 [UNDEFINED MUTATION] (P36888 whole entry, looked up, stated change not applied, the tested form may be a part): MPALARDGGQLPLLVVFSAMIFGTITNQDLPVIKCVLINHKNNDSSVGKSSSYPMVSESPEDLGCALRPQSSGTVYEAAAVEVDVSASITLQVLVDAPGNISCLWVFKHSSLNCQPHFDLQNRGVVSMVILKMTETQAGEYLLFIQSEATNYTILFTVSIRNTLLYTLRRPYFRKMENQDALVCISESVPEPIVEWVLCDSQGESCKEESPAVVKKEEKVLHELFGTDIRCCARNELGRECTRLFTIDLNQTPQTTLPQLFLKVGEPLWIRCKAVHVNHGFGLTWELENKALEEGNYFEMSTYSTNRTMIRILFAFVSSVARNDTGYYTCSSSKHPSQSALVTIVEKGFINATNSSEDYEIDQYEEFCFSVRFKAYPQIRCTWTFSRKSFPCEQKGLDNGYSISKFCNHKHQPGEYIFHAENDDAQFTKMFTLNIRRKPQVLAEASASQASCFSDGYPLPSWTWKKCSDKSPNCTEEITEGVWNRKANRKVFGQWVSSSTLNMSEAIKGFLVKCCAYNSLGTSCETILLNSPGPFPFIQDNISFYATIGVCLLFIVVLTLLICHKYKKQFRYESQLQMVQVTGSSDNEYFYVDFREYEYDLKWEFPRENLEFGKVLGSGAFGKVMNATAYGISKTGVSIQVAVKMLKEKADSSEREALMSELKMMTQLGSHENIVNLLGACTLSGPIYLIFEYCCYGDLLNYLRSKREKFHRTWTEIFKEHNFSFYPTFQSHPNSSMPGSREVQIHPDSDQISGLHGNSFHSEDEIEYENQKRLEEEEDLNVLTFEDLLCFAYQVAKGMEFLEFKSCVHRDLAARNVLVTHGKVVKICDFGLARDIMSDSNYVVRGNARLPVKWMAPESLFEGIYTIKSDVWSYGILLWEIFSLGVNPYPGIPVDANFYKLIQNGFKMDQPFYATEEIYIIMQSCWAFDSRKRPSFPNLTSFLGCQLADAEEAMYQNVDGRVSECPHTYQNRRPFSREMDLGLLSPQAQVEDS
# [10] = biological target: Ephrin type-A receptor 8 (Homo sapiens) (UniProt P29322); experiment: Binding affinity to wild-type human partial length EPHA8 (Q608 to C920 residues) expressed in Escherichia coli BL21 at 1 uM by Kinomescan method relative to control
# [11] = biological target: Protein-tyrosine kinase 2-beta (Homo sapiens) (UniProt Q14289); experiment: Binding affinity to wild-type human full length PYK2 (M1 to E967 residues) expressed in Escherichia coli BL21 at 1 uM by Kinomescan method relative to control
# How it was run: (§2)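 Kinome-wide competition binding panel run by an outside provider, with each compound tested at a single concentration. Activity is read against the kinase panel.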
# [12] = system: Mast/stem cell growth factor receptor Kit (Homo sapiens), P10721 [V559D,T670I]; experiment: Binding affinity to human partial length KIT V559D/T670I double mutant (Y545 to D952 residues) expressed in Escherichia coli BL21 at 1 uM by Kinomescan method relative to control
# Sequence of Mast/stem cell growth factor receptor Kit (Homo sapiens), P10721 [V559D,T670I] (P10721 whole entry V559D/T670I, the tested form may be a part): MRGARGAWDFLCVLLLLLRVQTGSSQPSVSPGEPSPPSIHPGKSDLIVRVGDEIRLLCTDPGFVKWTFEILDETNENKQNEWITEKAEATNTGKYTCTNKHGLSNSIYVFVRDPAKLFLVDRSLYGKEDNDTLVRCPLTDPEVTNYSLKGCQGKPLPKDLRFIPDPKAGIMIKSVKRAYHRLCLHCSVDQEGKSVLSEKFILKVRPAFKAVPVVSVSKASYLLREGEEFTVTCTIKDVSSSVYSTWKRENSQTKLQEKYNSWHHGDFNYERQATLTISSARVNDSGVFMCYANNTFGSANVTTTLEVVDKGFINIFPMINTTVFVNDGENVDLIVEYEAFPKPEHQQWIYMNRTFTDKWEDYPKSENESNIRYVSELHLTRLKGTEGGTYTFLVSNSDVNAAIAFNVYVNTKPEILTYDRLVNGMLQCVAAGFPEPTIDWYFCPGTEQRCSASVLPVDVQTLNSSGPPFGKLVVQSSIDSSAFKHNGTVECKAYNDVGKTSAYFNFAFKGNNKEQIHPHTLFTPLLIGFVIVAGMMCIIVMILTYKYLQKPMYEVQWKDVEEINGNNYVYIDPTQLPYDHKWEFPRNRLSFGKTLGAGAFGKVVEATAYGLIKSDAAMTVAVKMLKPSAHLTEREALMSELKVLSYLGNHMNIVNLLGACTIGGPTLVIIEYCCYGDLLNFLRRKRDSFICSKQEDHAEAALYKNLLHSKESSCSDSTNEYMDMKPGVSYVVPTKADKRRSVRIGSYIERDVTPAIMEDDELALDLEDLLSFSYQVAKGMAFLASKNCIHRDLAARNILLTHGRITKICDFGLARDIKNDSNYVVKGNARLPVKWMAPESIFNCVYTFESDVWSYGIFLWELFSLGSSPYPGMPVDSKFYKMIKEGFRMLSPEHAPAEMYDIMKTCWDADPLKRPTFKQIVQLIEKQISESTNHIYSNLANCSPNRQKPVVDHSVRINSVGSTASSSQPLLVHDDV
# [13] = biological target: Mitogen-activated protein kinase kinase kinase 7 (Homo sapiens) (UniProt O43318); experiment: Binding affinity to wild-type human partial length TAK1 (M1 to Q303 residues) expressed in HEK293 cells at 1 uM by Kinomescan method relative to control; format: cell-based
# [14] = biological target: MAP kinase-interacting serine/threonine-protein kinase 1 (Homo sapiens) (UniProt Q9BUB5); experiment: Binding affinity to wild-type human full length MKNK1 (M1 to L424 residues) expressed in HEK293 cells at 1 uM by Kinomescan method relative to control; format: cell-based; how it was run: as §1
# [15] = biological target: Receptor tyrosine-protein kinase erbB-2 (Homo sapiens) (UniProt P04626); experiment: Binding affinity to wild-type human partial length ERBB2 (K646 to V1225 residues) expressed in HEK293 cells at 1 uM by Kinomescan method relative to control; format: cell-based
# [16] = biological target: Protein kinase C iota type (Homo sapiens) (UniProt P41743); experiment: Binding affinity to wild-type human partial length PRKCI (H215 to V587 residues) expressed in HEK293 cells at 1 uM by Kinomescan method relative to control; format: cell-based
# [17] = biological target: Cyclin-dependent kinase-like 5 (Homo sapiens) (UniProt O76039); experiment: Binding affinity to wild-type human partial length CDKL5 (M1 to S337 residues) expressed in HEK293 cells at 1 uM by Kinomescan method relative to control; format: cell-based
# [18] = biological target: Testis-specific serine/threonine-protein kinase 1 (Homo sapiens) (UniProt Q9BXA7); experiment: Binding affinity to wild-type human full length TSSK1B (M1 to Q367 residues) expressed in Escherichia coli BL21 at 1 uM by Kinomescan method relative to control; how it was run: as §2
# Sequence of Testis-specific serine/threonine-protein kinase 1 (Homo sapiens) (Q9BXA7 whole entry, the tested form may be a part): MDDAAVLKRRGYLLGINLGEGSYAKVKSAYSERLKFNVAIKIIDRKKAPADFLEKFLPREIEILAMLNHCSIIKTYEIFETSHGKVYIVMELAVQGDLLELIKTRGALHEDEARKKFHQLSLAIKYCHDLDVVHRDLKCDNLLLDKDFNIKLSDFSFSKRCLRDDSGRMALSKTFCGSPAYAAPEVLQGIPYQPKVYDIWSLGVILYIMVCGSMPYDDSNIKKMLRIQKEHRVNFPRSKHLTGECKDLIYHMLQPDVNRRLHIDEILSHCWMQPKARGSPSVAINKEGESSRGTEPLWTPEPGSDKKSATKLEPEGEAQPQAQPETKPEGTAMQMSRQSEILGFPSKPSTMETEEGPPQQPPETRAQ
# [19] = biological target: MAP/microtubule affinity-regulating kinase 3 (Homo sapiens) (UniProt P27448); experiment: Binding affinity to wild-type human full length MARK3 (M1 to L729 residues) expressed in Escherichia coli BL21 at 1 uM by Kinomescan method relative to control; how it was run: as §1
# [20] = system: Hepatocyte growth factor receptor (Homo sapiens), P08581 [Y1235D]; experiment: Binding affinity to human partial length MET Y1235D mutant (D1010 to S1367 residues) expressed in Escherichia coli BL21 at 1 uM by Kinomescan method relative to control
# [21] = system: Tyrosine-protein kinase ABL1 (Homo sapiens), P00519 [Q252H]; experiment: Binding affinity to human non-phosphorylated ABL1 Q252H mutant (S229 to K512 residues) expressed in HEK293 cells at 1 uM by Kinomescan method relative to control; format: cell-based
# [22] = biological target: Serine/threonine-protein kinase 25 (Homo sapiens) (UniProt O00506); experiment: Binding affinity to wild-type human partial length YSK1 (V14 to H295 residues) expressed in Escherichia coli BL21 at 1 uM by Kinomescan method relative to control
# [23] = biological target: Death-associated protein kinase 1 (Homo sapiens) (UniProt P53355); experiment: Binding affinity to wild-type human partial length DAPK1 (M1 to F296 residues) expressed in Escherichia coli BL21 at 1 uM by Kinomescan method relative to control
# Sequence of Death-associated protein kinase 1 (Homo sapiens) (P53355 whole entry, looked up, the tested form may be a part): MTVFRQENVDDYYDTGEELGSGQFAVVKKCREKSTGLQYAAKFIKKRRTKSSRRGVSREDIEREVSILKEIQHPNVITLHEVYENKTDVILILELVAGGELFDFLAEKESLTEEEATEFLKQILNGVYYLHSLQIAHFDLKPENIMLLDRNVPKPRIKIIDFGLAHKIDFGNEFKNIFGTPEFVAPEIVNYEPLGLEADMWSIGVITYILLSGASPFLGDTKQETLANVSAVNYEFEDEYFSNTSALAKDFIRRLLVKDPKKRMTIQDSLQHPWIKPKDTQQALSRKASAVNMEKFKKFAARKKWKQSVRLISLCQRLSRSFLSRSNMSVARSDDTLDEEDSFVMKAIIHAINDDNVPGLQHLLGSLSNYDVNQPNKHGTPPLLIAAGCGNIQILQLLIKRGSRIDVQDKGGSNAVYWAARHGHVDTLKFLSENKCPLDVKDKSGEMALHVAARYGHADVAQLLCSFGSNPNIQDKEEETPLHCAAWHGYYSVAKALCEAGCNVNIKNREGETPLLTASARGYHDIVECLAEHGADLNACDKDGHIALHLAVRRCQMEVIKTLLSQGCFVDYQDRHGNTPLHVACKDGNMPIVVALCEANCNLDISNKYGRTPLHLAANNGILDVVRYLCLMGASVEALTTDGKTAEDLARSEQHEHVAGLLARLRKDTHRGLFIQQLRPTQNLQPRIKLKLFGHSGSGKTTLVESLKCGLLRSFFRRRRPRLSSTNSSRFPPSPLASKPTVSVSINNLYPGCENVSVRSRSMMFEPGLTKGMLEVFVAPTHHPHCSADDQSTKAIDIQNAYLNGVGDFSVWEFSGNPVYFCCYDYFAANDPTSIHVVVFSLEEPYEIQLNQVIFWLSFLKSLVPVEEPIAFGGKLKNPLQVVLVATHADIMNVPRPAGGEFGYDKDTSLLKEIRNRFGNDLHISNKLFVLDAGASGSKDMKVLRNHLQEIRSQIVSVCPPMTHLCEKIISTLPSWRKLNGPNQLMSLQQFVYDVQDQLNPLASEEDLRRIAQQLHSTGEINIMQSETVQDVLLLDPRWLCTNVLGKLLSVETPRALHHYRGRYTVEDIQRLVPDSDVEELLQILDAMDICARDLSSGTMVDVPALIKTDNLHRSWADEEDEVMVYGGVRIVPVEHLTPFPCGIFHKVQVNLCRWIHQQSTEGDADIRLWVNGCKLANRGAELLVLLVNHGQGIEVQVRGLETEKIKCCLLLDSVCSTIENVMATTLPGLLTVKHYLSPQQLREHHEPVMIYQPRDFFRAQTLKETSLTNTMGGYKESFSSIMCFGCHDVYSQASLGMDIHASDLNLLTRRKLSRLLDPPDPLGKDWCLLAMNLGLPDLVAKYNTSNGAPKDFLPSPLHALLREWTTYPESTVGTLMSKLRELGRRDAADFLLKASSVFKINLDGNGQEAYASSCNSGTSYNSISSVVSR
# [24] = biological target: STE20/SPS1-related proline-alanine-rich protein kinase (Homo sapiens) (UniProt Q9UEW8); experiment: Binding affinity to wild-type human partial length STK39 (P43 to I357 residues) expressed in HEK293 cells at 1 uM by Kinomescan method relative to control; format: cell-based
# [25] = biological target: Serine/threonine-protein kinase WNK4 (Homo sapiens) (UniProt Q96J92); experiment: Binding affinity to wild-type human partial length WNK4 (A31 to D461 residues) expressed in HEK293 cells at 1 uM by Kinomescan method relative to control; format: cell-based
# Sequence of Receptor-type tyrosine-protein kinase FLT3 (Homo sapiens) (P36888 whole entry, the tested form may be a part): as the sequence (P36888 whole entry, looked up, stated change not applied, the tested form may be a part) above
Structure (SMILES),Activity [1],Activity [2],Activity [3],Activity [4],Activity [5],Activity [6],Activity [7],Activity [8],Activity [9],Activity [10],Activity [11],Activity [12],Activity [13],Activity [14],Activity [15],Activity [16],Activity [17],Activity [18],Activity [19],Activity [20],further results
CCC(=O)Nc1ccc(C(=O)Nc2ccc(Nc3ncc4c(n3)N(C)c3ccc(C)cc3C(=O)N4C)cc2)cc1,100%,100%,85%,86%,99%,96%,90%,78%,100%,80%,95%,97%,66%,96%,100%,66%,89%,89%,95%,91%,Activity [21]: 64%; Activity [22]: 100%; Activity [23]: 90%; Activity [24]: 73%; Activity [25]: 85%
C=CC(=O)Nc1ccc(C(=O)Nc2ccc(Nc3ncc4c(n3)N(C)c3ccc(C)cc3C(=O)N4C)cc2)cc1,100%,100%,52%,100%,100%,100%,100%,97%,94%,91%,97%,100%,96%,95%,93%,87%,98%,100%,80%,87%,Activity [21]: 68%; Activity [22]: 87%; Activity [23]: 100%; Activity [24]: 88%; Activity [25]: 99%
